Measurements published in ChEMBL document CHEMBL4041530, “Development of spiroguanidine-derived α7 neuronal nicotinic receptor partial agonists” (Bioorg Med Chem Lett, 2017).

What follows are compounds tested against Neuronal acetylcholine receptor subunit alpha-7 (Homo sapiens, UniProt P36544) (assay: Agonist activity at alpha7 nAChR (unknown origin) expressed in HEK293 cells assessed as increase in calcium influx by Fluo-4-AM dye based FLIPR assay).
Format: cell-based
Summary of the method: (§1)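 Ca2+-based fluorescence imaging plate reader screen, run as two assays: α7 nAChR agonism and 5-HT3A receptor antagonism. Number of determinations recorded per value.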

Sequence of Neuronal acetylcholine receptor subunit alpha-7 (P36544 whole entry): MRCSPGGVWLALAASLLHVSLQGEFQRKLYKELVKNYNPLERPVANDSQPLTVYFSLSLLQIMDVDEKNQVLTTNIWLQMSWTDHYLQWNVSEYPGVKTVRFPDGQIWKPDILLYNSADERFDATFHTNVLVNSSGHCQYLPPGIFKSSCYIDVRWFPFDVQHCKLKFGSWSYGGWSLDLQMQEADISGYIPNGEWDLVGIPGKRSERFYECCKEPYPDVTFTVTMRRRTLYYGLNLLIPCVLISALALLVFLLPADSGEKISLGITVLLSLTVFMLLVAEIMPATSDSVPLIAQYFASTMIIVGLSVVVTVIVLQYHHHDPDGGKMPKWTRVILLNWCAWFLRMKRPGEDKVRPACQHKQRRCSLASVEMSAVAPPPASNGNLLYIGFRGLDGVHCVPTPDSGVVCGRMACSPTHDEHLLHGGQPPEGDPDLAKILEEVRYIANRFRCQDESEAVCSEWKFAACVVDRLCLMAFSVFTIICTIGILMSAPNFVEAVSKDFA

SMILES | EC50 [nM]
CCN1C(Nc2nc3ccc(OC)cc3s2)=NCC12CN1CCC2CC1 (racemic) | > 10000
c1ccc2nc(NC3=NCC4(CN5CCC4CC5)N3)cnc2c1 (racemic) | 490
c1cn(-c2cc(NC3=NCC4(CN5CCC4CC5)N3)ncn2)cn1 (racemic) | 140
Clc1ccc(NC2=NCC3(CN4CCC3CC4)N2)nc1 (racemic) | 1200
CN1C(Nc2nc3ccc(Cl)nc3s2)=NCC12CN1CCC2CC1 (racemic) | 550
COc1ccc2sc(NC3=NCC4(CN5CCC4CC5)N3)nc2c1 (racemic) | 750
COc1ccc2nc(NC3=NCC4(CN5CCC4CC5)N3)sc2c1 (racemic) | 880
Clc1cnc(NC2=NCC3(CN4CCC3CC4)N2)cn1 (racemic) | 990
c1ccc2c(NC3=NCC4(CN5CCC4CC5)N3)ncnc2c1 (racemic) | 530
c1ccc2oc(NC3=NCC4(CN5CCC4CC5)N3)nc2c1 (racemic) | 53

These compounds were tested against T1, 5-hydroxytryptamine receptor 3A (Homo sapiens, UniProt P46098) (assay: Antagonist activity at 5-HT3A receptor (unknown origin) assessed as decrease in calcium influx by Fluo-4-AM dye based FLIPR assay).
T1 sequence (P46098 whole entry): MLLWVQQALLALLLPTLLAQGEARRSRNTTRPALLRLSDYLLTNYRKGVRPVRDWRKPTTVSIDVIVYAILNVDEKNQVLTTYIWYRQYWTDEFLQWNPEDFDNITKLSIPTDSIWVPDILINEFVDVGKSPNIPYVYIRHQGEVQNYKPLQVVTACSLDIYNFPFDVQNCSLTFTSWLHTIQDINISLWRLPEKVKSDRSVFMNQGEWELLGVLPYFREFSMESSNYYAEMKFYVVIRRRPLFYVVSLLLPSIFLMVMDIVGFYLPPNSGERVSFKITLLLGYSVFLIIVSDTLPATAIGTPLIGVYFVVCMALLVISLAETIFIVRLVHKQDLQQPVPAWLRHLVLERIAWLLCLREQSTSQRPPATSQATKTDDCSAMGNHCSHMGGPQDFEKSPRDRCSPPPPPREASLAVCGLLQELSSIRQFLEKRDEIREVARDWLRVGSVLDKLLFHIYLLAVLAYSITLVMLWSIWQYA
Summary of the method: as §1

SMILES | IC50 [nM]
CCN1C(Nc2nc3ccc(OC)cc3s2)=NCC12CN1CCC2CC1 (racemic) | > 12000
c1ccc2nc(NC3=NCC4(CN5CCC4CC5)N3)cnc2c1 (racemic) | 1400
c1cn(-c2cc(NC3=NCC4(CN5CCC4CC5)N3)ncn2)cn1 (racemic) | 6400
Clc1ccc(NC2=NCC3(CN4CCC3CC4)N2)nc1 (racemic) | 860
CN1C(Nc2nc3ccc(Cl)nc3s2)=NCC12CN1CCC2CC1 (racemic) | 13000
COc1ccc2sc(NC3=NCC4(CN5CCC4CC5)N3)nc2c1 (racemic) | 51
COc1ccc2nc(NC3=NCC4(CN5CCC4CC5)N3)sc2c1 (racemic) | 32000
Clc1cnc(NC2=NCC3(CN4CCC3CC4)N2)cn1 (racemic) | 5600
c1ccc2c(NC3=NCC4(CN5CCC4CC5)N3)ncnc2c1 (racemic) | 14500
c1ccc2oc(NC3=NCC4(CN5CCC4CC5)N3)nc2c1 (racemic) | 26

Organism: Homo sapiens
Assay: Selectivity ratio of IC50 for 5-HT3A receptor (unknown origin) to EC50 for alpha7 nAChR (unknown origin) expressed in HEK293 cells
Format: cell-based
Summary of the method: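 Selectivity ratio calculated as 5-HT3A IC50 (FLIPR Ca2+ antagonist assay) divided by α7 EC50 (FLIPR Ca2+ agonist assay).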

SMILES | Ratio IC50/EC50
CCN1C(Nc2nc3ccc(OC)cc3s2)=NCC12CN1CCC2CC1 (racemic) | > 1
c1ccc2nc(NC3=NCC4(CN5CCC4CC5)N3)cnc2c1 (racemic) | 2.9
c1cn(-c2cc(NC3=NCC4(CN5CCC4CC5)N3)ncn2)cn1 (racemic) | 460
Clc1ccc(NC2=NCC3(CN4CCC3CC4)N2)nc1 (racemic) | 0.72
CN1C(Nc2nc3ccc(Cl)nc3s2)=NCC12CN1CCC2CC1 (racemic) | 24
COc1ccc2sc(NC3=NCC4(CN5CCC4CC5)N3)nc2c1 (racemic) | 0.068
COc1ccc2nc(NC3=NCC4(CN5CCC4CC5)N3)sc2c1 (racemic) | 36
Clc1cnc(NC2=NCC3(CN4CCC3CC4)N2)cn1 (racemic) | 5.7
c1ccc2c(NC3=NCC4(CN5CCC4CC5)N3)ncnc2c1 (racemic) | 27
c1ccc2oc(NC3=NCC4(CN5CCC4CC5)N3)nc2c1 (racemic) | 0.49
